Assay results reported in ChEMBL document CHEMBL2424551, “Synthesis, in vitro evaluation and molecular modelling of naphthalimide analogue as anticancer agents” (2013).
Active and inactive are the calls of the source. No cut-off for these calls is given here.

Assays:
Type in all cases: functional
KM12 = experiment: Growth inhibition of human KM12 cells at 10 uM after 48 hrs by SRB assay; conditions: KM12, 48 h, read-out: GI
Procedure, shortened: (§1)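 Cells grown in RPMI 1640 with 5% FBS and 2 mM L-glutamine, plated at 5000–40,000 cells/well by doubling time and preincubated 24 h (37 °C, 5% CO2); a time-zero plate is TCA-fixed. Single dose added, then 48 h incubation. Fixed with cold TCA, stained with 0.4% SRB, dye solubilized in 10 mM Tris base, absorbance at 515 nm; percent growth vs time-zero and untreated control.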

SF-295 = experiment: Growth inhibition of human SF295 cells at 10 uM after 48 hrs by SRB assay; conditions: SF-295, 48 h, read-out: GI; procedure, shortened: as §1
NCI-H460 = experiment: Growth inhibition of human NCI-H460 cells at 10 uM after 48 hrs by SRB assay; conditions: NCI-H460, 48 h, read-out: GI; procedure, shortened: as §1
Hs-578T = experiment: Growth inhibition of human Hs578T cells at 10 uM after 48 hrs by SRB assay; conditions: for inhibition of growth at 10 µM: read-out: GI; procedure, shortened: as §1
SF-539 = experiment: Growth inhibition of human SF539 cells at 10 uM after 48 hrs by SRB assay; conditions: for inhibition of growth at 10 µM: SF-539, 48 h, read-out: GI; procedure, shortened: as §1
UO-31 = experiment: Growth inhibition of human UO31 cells at 10 uM after 48 hrs by SRB assay; conditions: UO-31, 48 h, read-out: GI
Procedure, shortened: (§2)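 NCI 60-cell-line screen with a single 10 µM dose. Cells are grown in RPMI 1640 with 5% FBS and 2 mM L-glutamine, plated at 5000–40,000 cells/well according to doubling time, and preincubated 24 h at 37 °C, 5% CO2; time-zero plates are TCA-fixed at that point. Drug exposure is 48 h. Adherent cells are fixed with cold TCA, stained with 0.4% SRB in 1% acetic acid and read at 515 nm. Percent growth is calculated relative to time-zero and untreated controls and reported as GI%.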

ACHN = experiment: Growth inhibition of human ACHN cells at 10 uM after 48 hrs by SRB assay; conditions: read-out: GI; procedure, shortened: as §1
MDA-MB-435 = experiment: Growth inhibition of human MDA-MB-435 cells at 10 uM after 48 hrs by SRB assay; conditions: MDA-MB-435, 48 h, read-out: GI; procedure, shortened: as §1
NCI-H226 = experiment: Growth inhibition of human NCI-H226 cells at 10 uM after 48 hrs by SRB assay; conditions: NCI-H226, 48 h, read-out: GI; procedure, shortened: as §1
PC-3 = experiment: Growth inhibition of human PC3 cells at 10 uM after 48 hrs by SRB assay; conditions: PC-3, 48 h, read-out: GI; procedure, shortened: as §1
SF-268 = experiment: Growth inhibition of human SF268 cells at 10 uM after 48 hrs by SRB assay; conditions: SF-268, 48 h, read-out: GI; procedure, shortened: as §1
HT-29 = experiment: Growth inhibition of human HT-29 cells at 10 uM after 48 hrs by SRB assay; conditions: HT-29, 48 h, read-out: GI; procedure, shortened: as §1
OVCAR-5 = experiment: Growth inhibition of human OVCAR5 cells at 10 uM after 48 hrs by SRB assay; conditions: OVCAR-5, 48 h, read-out: GI; procedure, shortened: as §1
RPMI-8226 = experiment: Growth inhibition of human RPMI8226 cells at 10 uM after 48 hrs by SRB assay; conditions: RPMI-8226, 48 h, read-out: GI; procedure, shortened: as §1
LOX IMVI = experiment: Growth inhibition of human LOXIMVI cells at 10 uM after 48 hrs by SRB assay; conditions: read-out: GI; procedure, shortened: as §1
HCT-116 = experiment: Growth inhibition of human HCT116 cells at 10 uM after 48 hrs by SRB assay; conditions: HCT-116, 48 h, read-out: GI; procedure, shortened: as §1
[1] = Growth inhibition of human NCI-ADR-RES cells at 10 uM after 48 hrs by SRB assay; conditions: read-out: GI; procedure, shortened: as §1
OVCAR-8 = experiment: Growth inhibition of human OVCAR8 cells at 10 uM after 48 hrs by SRB assay; conditions: OVCAR-8, 48 h, read-out: GI; procedure, shortened: as §1
HL-60(TB) = experiment: Growth inhibition of human HL-60(TB) cells at 10 uM after 48 hrs by SRB assay; conditions: HL-60, 48 h, read-out: GI
Procedure, shortened: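 Single-concentration pass across the 60-line panel in RPMI 1640 with 5% FBS. Cells preincubated 24 h, then exposed 48 h at 37 °C, 5% CO2. Read by SRB staining with absorbance at 515 nm. Percent growth is taken relative to time-zero and untreated controls and reported as percent growth inhibition (GI %).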

NCI-H522 = experiment: Growth inhibition of human NCI-H522 cells at 10 uM after 48 hrs by SRB assay; conditions: NCI-H522, 48 h, read-out: GI; procedure, shortened: as §1
NCI-H322M = experiment: Growth inhibition of human NCI-H322M cells at 10 uM after 48 hrs by SRB assay; conditions: read-out: GI; procedure, shortened: as §1
[2] = Growth inhibition of human HCC2998 cells at 10 uM after 48 hrs by SRB assay; conditions: HCC 2998, 48 h, read-out: GI; procedure, shortened: as §1
SK-MEL-2 = experiment: Growth inhibition of human SK-MEL-2 cells at 10 uM after 48 hrs by SRB assay; conditions: SK-MEL-2, 48 h, read-out: GI; procedure, shortened: as §1
CCRF-CEM = experiment: Growth inhibition of human CCRF-CEM cells at 10 uM after 48 hrs by SRB assay; conditions: read-out: GI; procedure, shortened: as §1
A498 = experiment: Growth inhibition of human A498 cells at 10 uM after 48 hrs by SRB assay; conditions: for inhibition of growth at 10 µM: A498, 48 h, read-out: GI; procedure, shortened: as §1
MOLT-4 = experiment: Growth inhibition of human MOLT4 cells at 10 uM after 48 hrs by SRB assay; conditions: for inhibition of growth at 10 µM: MOLT-4, 48 h, read-out: GI; procedure, shortened: as §1
BT-549 = experiment: Growth inhibition of human BT549 cells at 10 uM after 48 hrs by SRB assay; conditions: BT-549, 48 h, read-out: GI; procedure, shortened: as §1
OVCAR-3 = experiment: Growth inhibition of human OVCAR3 cells at 10 uM after 48 hrs by SRB assay; conditions: OVCAR-3, 48 h, read-out: GI; procedure, shortened: as §1
OVCAR-4 = experiment: Growth inhibition of human OVCAR4 cells at 10 uM after 48 hrs by SRB assay; conditions: OVCAR-4, 48 h, read-out: GI; procedure, shortened: as §1
SK-OV-3 = experiment: Growth inhibition of human SKOV3 cells at 10 uM after 48 hrs by SRB assay; conditions: SK-OV-3, 48 h, read-out: GI; procedure, shortened: as §2
UACC-62 = experiment: Growth inhibition of human UACC62 cells at 10 uM after 48 hrs by SRB assay; conditions: UACC-62, 48 h, read-out: GI; procedure, shortened: as §2
U-251 = experiment: Growth inhibition of human U251 cells at 10 uM after 48 hrs by SRB assay; conditions: U-251, 48 h, read-out: GI; procedure, shortened: as §2
M14 = experiment: Growth inhibition of human M14 cells at 10 uM after 48 hrs by SRB assay; conditions: M14, 48 h, read-out: GI; procedure, shortened: as §1
UACC-257 = experiment: Growth inhibition of human UACC257 cells at 10 uM after 48 hrs by SRB assay; conditions: UACC-257, 48 h, read-out: GI; procedure, shortened: as §2
SR = experiment: Growth inhibition of human SR cells at 10 uM after 48 hrs by SRB assay; conditions: read-out: GI; procedure, shortened: as §2

SMILES	inhibition of growth at 10 µM (KM12)	inhibition of growth at 10 µM (SF-295)	inhibition of growth at 10 µM (NCI-H460)	inhibition of growth at 10 µM (UO-31)	inhibition of growth at 10 µM (ACHN)	inhibition of growth at 10 µM (MDA-MB-435)	inhibition of growth at 10 µM (NCI-H226)	inhibition of growth at 10 µM (PC-3)	inhibition of growth at 10 µM (SF-268)	inhibition of growth at 10 µM (HT-29)	inhibition of growth at 10 µM (OVCAR-5)	inhibition of growth at 10 µM (RPMI-8226)	inhibition of growth at 10 µM (LOX IMVI)	inhibition of growth at 10 µM (HCT-116)	inhibition of growth at 10 µM [1]	inhibition of growth at 10 µM (HL-60(TB))	inhibition of growth at 10 µM (NCI-H522)	inhibition of growth at 10 µM (NCI-H322M)	inhibition of growth at 10 µM (SK-MEL-2)	inhibition of growth at 10 µM (CCRF-CEM)	also measured
Nc1ccc(Sc2ccc3c4c2cccc4c(=O)n2c4ccccc4nc32)cc1	26.4%	88%	90.5%	90.7%	77.9%	< 20%	59.4%	49.6%	40.6%	33.3%	< 20%	50%	70.8%	53.2%	43.4%	81.8%	40%	38.2%	< 20%	55.1%	inhibition of growth at 10 µM (Hs-578T): 40.4%; inhibition of growth at 10 µM (SF-539): 51.5%; inhibition of growth at 10 µM (OVCAR-8): 50%; inhibition of growth at 10 µM [2]: < 20%; inhibition of growth at 10 µM (A498): 41.2%; growth inhibition (GI) (MOLT-4): Active; inhibition of growth at 10 µM (BT-549): 40.9%; inhibition of growth at 10 µM (OVCAR-3): 22.2%; inhibition of growth at 10 µM (OVCAR-4): 26%; inhibition of growth at 10 µM (SK-OV-3): 46.1%; inhibition of growth at 10 µM (UACC-62): 68.1%; inhibition of growth at 10 µM (U-251): 60.1%; inhibition of growth at 10 µM (M14): 54.6%; inhibition of growth at 10 µM (UACC-257): 29%; inhibition of growth at 10 µM (SR): 83.9%
O=c1c2cccc3c(N4CCCC4)ccc(c32)c2nc3ccccc3n12	< 20%	40.2%	83.9%	43.8%	47.6%	< 20%	44.7%	32.1%	< 20%	22.2%	< 20%	24.3%	48.3%	45.3%	< 20%	28%	28.9%	< 20%	< 20%	46.3%	inhibition of growth at 10 µM (Hs-578T): 32.8%; inhibition of growth at 10 µM (SF-539): < 20%; inhibition of growth at 10 µM (OVCAR-8): 34%; inhibition of growth at 10 µM [2]: 29.6%; inhibition of growth at 10 µM (A498): 62%; inhibition of growth at 10 µM (MOLT-4): 97.4%; inhibition of growth at 10 µM (BT-549): 28.8%; inhibition of growth at 10 µM (OVCAR-3): < 20%; inhibition of growth at 10 µM (OVCAR-4): 21.2%; inhibition of growth at 10 µM (SK-OV-3): 20.9%; inhibition of growth at 10 µM (UACC-62): 37.5%; inhibition of growth at 10 µM (U-251): 35.3%; inhibition of growth at 10 µM (M14): < 20%; inhibition of growth at 10 µM (UACC-257): < 20%; inhibition of growth at 10 µM (SR): 79.8%
O=c1[nH]cc(F)c(=O)[nH]1 [FLUOROURACIL]	40.7%	69.1%	13%	41.3%	39.3%	36.6%	69.5%	58.2%	59%	27.1%	44.3%	41.4%	30.4%	17.8%	47.6%	47.9%	58%	59.5%	95.5%	57.1%	growth inhibition (GI) (Hs-578T): Active; growth inhibition (GI) (SF-539): Active; growth inhibition (GI) (A498): Active; inhibition of growth at 10 µM (MOLT-4): 43.1%; inhibition of growth at 10 µM (BT-549): 37.8%; inhibition of growth at 10 µM (OVCAR-3): 47.4%; inhibition of growth at 10 µM (OVCAR-4): 59.4%; inhibition of growth at 10 µM (SK-OV-3): 77.5%; inhibition of growth at 10 µM (UACC-62): 39.7%; inhibition of growth at 10 µM (U-251): 50.3%; inhibition of growth at 10 µM (UACC-257): 19.5%; inhibition of growth at 10 µM (SR): 24.8%
O=c1c2cccc3c(Nc4ccc(F)cc4)ccc(c32)c2nc3ccccc3n12	25.6%	< 20%	22.1%	50.8%	< 20%	< 20%	< 20%	22.8%	< 20%	< 20%	< 20%	42.6%	< 20%	< 20%	< 20%	< 20%	< 20%	32.2%	< 20%	< 20%	inhibition of growth at 10 µM (Hs-578T): 26.4%; inhibition of growth at 10 µM (SF-539): < 20%; inhibition of growth at 10 µM (OVCAR-8): < 20%; inhibition of growth at 10 µM [2]: 23.9%; inhibition of growth at 10 µM (A498): 33.8%; inhibition of growth at 10 µM (MOLT-4): < 20%; inhibition of growth at 10 µM (BT-549): < 20%; inhibition of growth at 10 µM (OVCAR-3): < 20%; inhibition of growth at 10 µM (OVCAR-4): 24%; inhibition of growth at 10 µM (SK-OV-3): < 20%; inhibition of growth at 10 µM (UACC-62): 32.2%; inhibition of growth at 10 µM (U-251): < 20%; inhibition of growth at 10 µM (M14): < 20%; inhibition of growth at 10 µM (UACC-257): < 20%
